According to ChEMBL document CHEMBL1138525 (J Med Chem, 2009):
Active and inactive are the calls of the source. The calls are words filed in the database; no cut-off is given here.

Assays:
Format in all cases: functional, cell-based
[1] = tested on: P2Y purinoceptor 2 (Homo sapiens), P41231 [R177A]; test: Agonist activity at N-terminal HA epitope-tagged human P2Y2 receptor R177A mutant expressed in human 1321N1 cells assessed as increase in intracellular calcium level relative to carbachol
In short: (§1)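 Retrovirally transduced stable 1321N1 astrocytoma lines (wild-type lines of differing expression, or mutants) in suspension, loaded with Oregon Green BAPTA-1/AM for 1 h at room temperature. Cells were plated at 150000 per well in Krebs-HEPES pH 7.4 and held 20 min at 28 °C in the dark. Agonist was then injected, with fluorescence read at ex 485/em 520 nm for 60 × 0.4 s.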

[2] = molecular target: T1, P2Y purinoceptor 2 (Homo sapiens, UniProt P41231); test: Agonist activity at N-terminal HA epitope-tagged wild type 3 human P2Y2 receptor expressed in human 1321N1 cells assessed as increase in intracellular calcium level
In short: (§2)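 Retrovirally transduced stable 1321N1 astrocytoma lines (wild-type lines of differing expression, or mutants) in suspension, loaded with Oregon Green BAPTA-1/AM for 1 h at room temperature. Cells were plated at 150000 per well in Krebs-HEPES pH 7.4 and held 20 min at 28 °C in the dark.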

[3] = molecular target: T1, P2Y purinoceptor 2; test: Agonist activity at N-terminal HA epitope-tagged wild type 4 human P2Y2 receptor expressed in human 1321N1 cells assessed as increase in intracellular calcium level relative to carbachol; in short: as §1
[4] = tested on: P2Y purinoceptor 2 (Homo sapiens), P41231 [Y114A]; test: Agonist activity at N-terminal HA epitope-tagged human P2Y2 receptor Y114A mutant expressed in human 1321N1 cells assessed as increase in intracellular calcium level relative to carbachol; in short: as §1
[5] = molecular target: P2Y purinoceptor 2 (Homo sapiens, UniProt P41231, R177A/R180A); test: Agonist activity at N-terminal HA epitope-tagged human P2Y2 receptor R177A_R180A double mutant expressed in human 1321N1 cells assessed as increase in intracellular calcium level
In short: (§3)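 1321N1 astrocytoma cells stably expressing mutant receptor (retroviral transfection, G418 selection), loaded with Oregon Green BAPTA-1/AM in Krebs-HEPES pH 7.4 for 1 h at room temperature. Plated at 150000 cells/well and held 20 min at 28 °C in the dark. Efficacy relative to 100 µM carbachol.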

[6] = molecular target: T1, P2Y purinoceptor 2; test: Agonist activity at N-terminal HA epitope-tagged wild type 1 human P2Y2 receptor expressed in human 1321N1 cells assessed as increase in intracellular calcium level; in short: as §1
[7] = molecular target: P2Y purinoceptor 2 (Homo sapiens, UniProt P41231, R194H); test: Agonist activity at N-terminal HA epitope-tagged human P2Y2 receptor R194H mutant expressed in human 1321N1 cells assessed as increase in intracellular calcium level; in short: as §3
[8] = molecular target: P2Y purinoceptor 2 (Homo sapiens, UniProt P41231, Y114A); test: Agonist activity at N-terminal HA epitope-tagged human P2Y2 receptor Y114A mutant expressed in human 1321N1 cells assessed as increase in intracellular calcium level; in short: as §3
[9] = tested on: P2Y purinoceptor 2 (Homo sapiens), P41231 [R177A,R180A]; test: Agonist activity at N-terminal HA epitope-tagged human P2Y2 receptor R177A_R180A double mutant expressed in human 1321N1 cells assessed as increase in intracellular calcium level relative to carbachol; in short: as §1
[10] = molecular target: P2Y purinoceptor 2 (Homo sapiens, UniProt P41231, R177A); test: Agonist activity at N-terminal HA epitope-tagged human P2Y2 receptor R177A mutant expressed in human 1321N1 cells assessed as increase in intracellular calcium level; in short: as §3
[11] = tested on: P2Y purinoceptor 2 (Homo sapiens), P41231 [Y118A]; test: Agonist activity at N-terminal HA epitope-tagged human P2Y2 receptor Y118A mutant expressed in human 1321N1 cells assessed as increase in intracellular calcium level relative to carbachol; in short: as §1
[12] = tested on: P2Y purinoceptor 2 (Homo sapiens), P41231 [R194H]; test: Agonist activity at N-terminal HA epitope-tagged human P2Y2 receptor R194H mutant expressed in human 1321N1 cells assessed as increase in intracellular calcium level relative to carbachol; in short: as §1
[13] = molecular target: P2Y purinoceptor 2 (Homo sapiens, UniProt P41231, R272A); test: Agonist activity at N-terminal HA epitope-tagged human P2Y2 receptor R272A mutant expressed in human 1321N1 cells assessed as increase in intracellular calcium level; in short: as §3
[14] = molecular target: P2Y purinoceptor 2 (Homo sapiens, UniProt P41231, C278S); test: Agonist activity at N-terminal HA epitope-tagged human P2Y2 receptor C278S mutant expressed in human 1321N1 cells assessed as increase in intracellular calcium level; in short: as §3
[15] = molecular target: P2Y purinoceptor 2 (Homo sapiens, UniProt P41231, R180A); test: Agonist activity at N-terminal HA epitope-tagged human P2Y2 receptor R180A mutant expressed in human 1321N1 cells assessed as increase in intracellular calcium level; in short: as §3
[16] = molecular target: T1, P2Y purinoceptor 2; test: Agonist activity at N-terminal HA epitope-tagged wild type human P2Y2 receptor expressed in human 1321N1 cells assessed as increase in intracellular calcium level; in short: as §1
[17] = molecular target: P2Y purinoceptor 2 (Homo sapiens, UniProt P41231, Y118A); test: Agonist activity at N-terminal HA epitope-tagged human P2Y2 receptor Y118A mutant expressed in human 1321N1 cells assessed as increase in intracellular calcium level; in short: as §3
[18] = molecular target: T1, P2Y purinoceptor 2; test: Agonist activity at N-terminal HA epitope-tagged wild type 3 human P2Y2 receptor expressed in human 1321N1 cells assessed as increase in intracellular calcium level relative to carbachol; in short: as §1
[19] = molecular target: P2Y purinoceptor 2 (Homo sapiens, UniProt P41231, Y198A); test: Agonist activity at N-terminal HA epitope-tagged human P2Y2 receptor Y198A mutant expressed in human 1321N1 cells assessed as increase in intracellular calcium level; in short: as §3
[20] = tested on: P2Y purinoceptor 2 (Homo sapiens), P41231 [Y198A]; test: Agonist activity at N-terminal HA epitope-tagged human P2Y2 receptor Y198A mutant expressed in human 1321N1 cells assessed as increase in intracellular calcium level relative to carbachol; in short: as §1
[21] = molecular target: P2Y purinoceptor 2 (Homo sapiens, UniProt P41231, S296A); test: Agonist activity at N-terminal HA epitope-tagged human P2Y2 receptor S296A mutant expressed in human 1321N1 cells assessed as increase in intracellular calcium level; in short: as §2
[22] = tested on: P2Y purinoceptor 2 (Homo sapiens), P41231 [R180A]; test: Agonist activity at N-terminal HA epitope-tagged human P2Y2 receptor R180A mutant expressed in human 1321N1 cells assessed as increase in intracellular calcium level relative to carbachol; in short: as §1
[23] = tested on: P2Y purinoceptor 2 (Homo sapiens), P41231 [C278S]; test: Agonist activity at N-terminal HA epitope-tagged human P2Y2 receptor C278S mutant expressed in human 1321N1 cells assessed as increase in intracellular calcium level relative to carbachol; in short: as §1
[24] = molecular target: T1, P2Y purinoceptor 2; test: Agonist activity at N-terminal HA epitope-tagged wild type 4 human P2Y2 receptor expressed in human 1321N1 cells assessed as increase in intracellular calcium level; in short: as §2
[25] = tested on: P2Y purinoceptor 2 (Homo sapiens), P41231 [S296A]; test: Agonist activity at N-terminal HA epitope-tagged human P2Y2 receptor S296A mutant expressed in human 1321N1 cells assessed as increase in intracellular calcium level relative to carbachol; in short: as §1
[26] = tested on: P2Y purinoceptor 2 (Homo sapiens), P41231 [R272A]; test: Agonist activity at N-terminal HA epitope-tagged human P2Y2 receptor R272A mutant expressed in human 1321N1 cells assessed as increase in intracellular calcium level relative to carbachol; in short: as §1
[27] = tested on: 1321-N1; test: Effect on intracellular calcium level in non transfected human 1321N1 cells

T1 sequence (P41231 whole entry): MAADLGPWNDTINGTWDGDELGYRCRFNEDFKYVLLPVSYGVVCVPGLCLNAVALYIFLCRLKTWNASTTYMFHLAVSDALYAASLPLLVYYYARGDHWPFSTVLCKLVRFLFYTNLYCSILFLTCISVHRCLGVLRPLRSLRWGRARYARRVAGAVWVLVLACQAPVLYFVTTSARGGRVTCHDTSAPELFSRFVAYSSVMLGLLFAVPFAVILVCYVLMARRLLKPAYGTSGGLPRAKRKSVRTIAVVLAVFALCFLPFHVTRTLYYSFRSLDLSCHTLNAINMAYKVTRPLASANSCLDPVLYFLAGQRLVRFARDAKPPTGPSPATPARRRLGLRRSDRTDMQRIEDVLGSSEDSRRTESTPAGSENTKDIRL
P2Y purinoceptor 2 (Homo sapiens, UniProt P41231, Y198A), sequence (P41231 whole entry Y198A): as the sequence (P41231 whole entry) above, with Y198A counted along it
P2Y purinoceptor 2 (Homo sapiens), P41231 [Y198A], sequence (P41231 whole entry Y198A): as the sequence (P41231 whole entry) above, with Y198A counted along it
P2Y purinoceptor 2 (Homo sapiens), P41231 [Y118A], sequence (P41231 whole entry Y118A): as the sequence (P41231 whole entry) above, with Y118A counted along it
P2Y purinoceptor 2 (Homo sapiens, UniProt P41231, Y118A), sequence (P41231 whole entry Y118A): as the sequence (P41231 whole entry) above, with Y118A counted along it
P2Y purinoceptor 2 (Homo sapiens), P41231 [R177A,R180A], sequence (P41231 whole entry R177A/R180A): as the sequence (P41231 whole entry) above, with R177A, R180A counted along it
P2Y purinoceptor 2 (Homo sapiens, UniProt P41231, R177A/R180A), sequence (P41231 whole entry R177A/R180A): as the sequence (P41231 whole entry) above, with R177A, R180A counted along it
P2Y purinoceptor 2 (Homo sapiens), P41231 [C278S], sequence (P41231 whole entry C278S): as the sequence (P41231 whole entry) above, with C278S counted along it
P2Y purinoceptor 2 (Homo sapiens, UniProt P41231, C278S), sequence (P41231 whole entry C278S): as the sequence (P41231 whole entry) above, with C278S counted along it
P2Y purinoceptor 2 (Homo sapiens), P41231 [R180A], sequence (P41231 whole entry R180A): as the sequence (P41231 whole entry) above, with R180A counted along it
P2Y purinoceptor 2 (Homo sapiens, UniProt P41231, R180A), sequence (P41231 whole entry R180A): as the sequence (P41231 whole entry) above, with R180A counted along it
P2Y purinoceptor 2 (Homo sapiens, UniProt P41231, R177A), sequence (P41231 whole entry R177A): as the sequence (P41231 whole entry) above, with R177A counted along it
P2Y purinoceptor 2 (Homo sapiens), P41231 [R177A], sequence (P41231 whole entry R177A): as the sequence (P41231 whole entry) above, with R177A counted along it
P2Y purinoceptor 2 (Homo sapiens, UniProt P41231, S296A), sequence (P41231 whole entry S296A): as the sequence (P41231 whole entry) above, with S296A counted along it
P2Y purinoceptor 2 (Homo sapiens), P41231 [S296A], sequence (P41231 whole entry S296A): as the sequence (P41231 whole entry) above, with S296A counted along it
P2Y purinoceptor 2 (Homo sapiens), P41231 [Y114A], sequence (P41231 whole entry Y114A): as the sequence (P41231 whole entry) above, with Y114A counted along it
P2Y purinoceptor 2 (Homo sapiens, UniProt P41231, Y114A), sequence (P41231 whole entry Y114A): as the sequence (P41231 whole entry) above, with Y114A counted along it
P2Y purinoceptor 2 (Homo sapiens, UniProt P41231, R272A), sequence (P41231 whole entry R272A): as the sequence (P41231 whole entry) above, with R272A counted along it
P2Y purinoceptor 2 (Homo sapiens), P41231 [R272A], sequence (P41231 whole entry R272A): as the sequence (P41231 whole entry) above, with R272A counted along it
P2Y purinoceptor 2 (Homo sapiens, UniProt P41231, R194H), sequence (P41231 whole entry R194H): as the sequence (P41231 whole entry) above, with R194H counted along it
P2Y purinoceptor 2 (Homo sapiens), P41231 [R194H], sequence (P41231 whole entry R194H): as the sequence (P41231 whole entry) above, with R194H counted along it

O=c1ccn([C@@H]2O[C@H](COP(=O)(O)OP(=O)(O)OP(=O)(O)O)[C@@H](O)[C@H]2O)c(=O)[nH]1 [URIDINE TRIPHOSPHATE]
Efficacy [1]: 133%
EC50 [2]: 80.4 nM
Efficacy [3]: 138%
Efficacy [4]: 107%
EC50 [5]: 123 nM
EC50 [6]: 781 nM
EC50 [7]: 121 nM
EC50 [8]: 37.2 nM
Efficacy [9]: 109%
EC50 [10]: 50.1 nM
Efficacy [11]: 43%
Efficacy [12]: 127%
EC50 [13]: 20600 nM
EC50 [14]: 2090 nM
EC50 [15]: 138 nM
Activity [16]: Dose-dependent effect
EC50 [17]: 157 nM
Efficacy [18]: 100%
EC50 [19]: 108 nM
Efficacy [20]: 128%
EC50 [21]: > 300000 nM
Efficacy [22]: 130%
Efficacy [23]: 86%
EC50 [24]: 59 nM
Efficacy [25]: 3%
Efficacy [26]: 99%
Activity [27]: inactive
